# High-throughput results as filed in PubChem.
# ARNT TACC3 PPI: disrupts binding between human ARNT and TACC3; inhibition, % at 9.99 µM; actives 0.66% (n = 390,000); Q9Y6A5; AlphaScreen His-ARNT PAS-B/GST-TACC3 binding, luminescence; TACC3 fragment carries E629A point mutation;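 active = mean inhibition of replicates at least 50% and at least half of replicates each reaching 50%; inconclusive = half or more replicates reach 50% but mean below 50%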;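 note: 0% = complete ARNT plus TACC3 wells and 100% = ARNT alone without TACC3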
# Xi reactivation: activators of X-chromosome reactivation in mouse fibroblasts | XiGFP mouse fibroblasts, % GFP-positive cells imaging, 3 d; cells co-treated with 5-aza-dC sensitizer; scaled so ellipticine positive control = 100% | activation, % at 7.58 µM | actives 0.055% (n = 360,000) | AID 743238;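 active = mean normalized replicate activation at least 10% and every replicate at or above 10%; inconclusive = only one of the two criteria met; inactive = mean below 10% and not all replicates reach 10%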;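 note: 0% = median of on-plate neutral control wells and 100% = ellipticine 6 µM median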
#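 Assay system: SV40-immortalized XiGFP fibroblast cells, line 68-5-11; buffer or medium: DMEM plus 5-aza-dC sensitizer; compound: one concentration, pinned; timing: compounds 3 days, fix/stain 15 min at room temperature; benchmarks: positive control ellipticine, 6 µM final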
# DENV2 CPE: protects cells from dengue virus 2 cytopathic effect; AID 651640; CPE inhibition, % at 9.99 µM; DENV2-infected cells, cytopathic effect rescue, plate reader; actives 1.7% (n = 350,000); in the data active = CPE inhibition above about 20%, passing the limit was not always enough; inconclusive = no clear call, values can overlap the other calls; tested in BHK-21 cells;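 note: 0% = median of neutral control wells and 100% = median of positive control wells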
# FGF22 binding: binders of recombinant human FGF22 by thermal shift; SYPRO orange fluorescence; percent of sucrose octasulfate shift, DMSO zero; activity (Tm shift, normalised), % at 9.99 µM; Q9HCT0; actives 1.5% (n = 340,000);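 active = mean Tm shift, scaled 0 neutral to 100 positive control, at about 1.3% or above, every replicate too, limit read from the data; inconclusive = no clear call, values can overlap the other calls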
# Target sequence (Q9HCT0 whole entry, looked up): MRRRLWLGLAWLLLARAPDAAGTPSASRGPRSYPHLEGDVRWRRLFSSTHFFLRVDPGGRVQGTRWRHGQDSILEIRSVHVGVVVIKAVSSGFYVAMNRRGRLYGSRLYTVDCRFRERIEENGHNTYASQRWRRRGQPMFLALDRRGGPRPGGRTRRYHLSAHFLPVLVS
# FN deposit inh: fibronectin deposition inhibition | AH1F fibroblasts, Alexa488-fibronectin deposition fluorescence, overnight | inhibition, % at 12.6 µM | actives 0.086% (n = 350,000) | AID 743247;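 active = mean inhibition across replicates of 30% or more, regardless of how many single replicates reach that level; inconclusive = mean under 30% yet at least half of replicates reach 30%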;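 note: positive control wells lacked labelled fibronectin entirely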
#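 Measured by – fluorescence 485/525 nm · System – AH1F fibroblast monolayer, labelled fibronectin deposition · Amount – 10000 cells per well · Buffer or medium – serum-reduced DMEM (2% serum) · Doses – single dose, pinned · Also added – fluorescent fibronectin at 24 nM final · Schedule – 1 h cell attachment, overnight exposure to compound and label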
# SIRT5 inh: sirtuin-5 (human) deacylase inhibition | inhibition, % at 15 µM | Purified SirT5, succinyl-peptide AMC, trypsin-coupled fluorescence | actives 1.1% (n = 330,000); in the data active = inhibition above about 15%; inconclusive = no clear call, values can overlap the other calls
# Target sequence (Q9NXA8 whole entry, looked up): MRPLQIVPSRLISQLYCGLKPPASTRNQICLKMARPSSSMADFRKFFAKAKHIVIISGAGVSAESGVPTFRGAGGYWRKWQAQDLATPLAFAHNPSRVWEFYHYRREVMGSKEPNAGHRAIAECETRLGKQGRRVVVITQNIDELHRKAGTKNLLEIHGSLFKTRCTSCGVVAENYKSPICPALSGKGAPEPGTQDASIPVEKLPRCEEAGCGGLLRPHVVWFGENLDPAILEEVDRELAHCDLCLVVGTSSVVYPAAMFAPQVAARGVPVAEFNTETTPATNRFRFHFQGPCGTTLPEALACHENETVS
# Numbers without * were called inactive; u = inconclusive; x = not tested or not shown. Sampled rows, rich in hits. Any-hit rate of the full collection: about 3.8%.
SMILES,ARNT TACC3 PPI,Xi reactivation,DENV2 CPE,FGF22 binding,FN deposit inh,SIRT5 inh
COc1cc2c(c3ccccc13)CCCC2=O,-17,0,3,43*,5,x
CCc1nc2ccccc2c(C(=O)OCC(=O)Nc2cccc(S(=O)(=O)NC3=NCCCCC3)c2)c1C,5,0,7,0,2,1
C=CCNC(=O)[C@@H]1[C@H]2C(=O)O[C@H](c3ccccc3)[C@H](c3ccccc3)N2[C@H](c2ccc(OCCO)cc2)[C@@]12C(=O)Nc1ccc(C#CCNC(N)=O)cc12,10,x,-7,0,x,10
COc1cc(/C=N/OCC(=O)Nc2cc(C)on2)ccc1OCc1ccccc1,-2,0,-6,0,8,28*
C[C@@H]1CN([C@H](C)CO)C(=O)c2cccc(NC(=O)c3ccc(-c4nccs4)cc3)c2O[C@H]1CN(C)C(=O)Nc1ccccc1,19*,0,2,0,x,1
Cc1cc(C)n2nc(SC(C)C(=O)N3CC(C)OC(C)C3)nc2n1 (configuration not stated),-17,0,-2,43*,-15,x
O=C(OCc1ccccc1)c1ccc(NCc2cc(O)ccc2O)cc1,3,0,-4,1,29,x
Cc1ccc2nc(COc3ccc(Cl)cc3)cc(=O)n2c1,x,0,4,43*,-12,-2
COc1ccc(S(=O)(=O)Nc2ccc3c(c2)C(=O)N([C@H](C)CO)C[C@@H](C)[C@H](CN(C)C(=O)Nc2ccccc2)OCCCC[C@H](C)O3)cc1,x,0,x,x,-6,x
O=C(CN(c1ccccc1Cl)S(=O)(=O)c1ccccc1)N/N=C/c1ccccc1C(=O)O,-3,0,x,0,-3,0
CC(=O)N(C)C[C@H]1Oc2cc(-c3ccccc3)ccc2S(=O)(=O)N([C@H](C)CO)C[C@H]1C,-12,0,-9,0,-4,-2
C[C@@H]1CN([C@H](C)CO)C(=O)Cc2cc(NC(=O)Cc3ccccc3)ccc2O[C@@H]1CN(C)Cc1ccc(Cl)c(Cl)c1,33,0,88*,0,x,-2
CCOC(=O)c1nnc(-c2ccc(C)cc2)nc1Oc1ccc(Cl)cc1Cl,-3,x,x,x,x,x
CCCC/C=C/[C@H](c1ccccc1)[C@H](CO)Cc1cccnc1,1,0,42*,0,-4,x
CC1(C(=O)Nc2ccc3c(c2)OCCO3)CCC(=O)N1CC(F)(F)F (configuration not stated),x,0,-8,0,1,-2
C[C@H](CO)N1C[C@H](C)[C@@H](CN(C)C(=O)Nc2cccc3ccccc23)Oc2c(cccc2N(C)C)C1=O,17,0,21*,-1,3,-1
CC(C)NC(=O)N(C)C[C@@H]1Oc2ccc(NC(=O)Nc3cccc4ccccc34)cc2CC(=O)N([C@@H](C)CO)C[C@@H]1C,1,-1,0,-1,x,-2
Cc1ccc(-c2ccc(C3[C@H]4CNC[C@@H]3N4S(=O)(=O)c3cn(C)cn3)cc2)cc1 (some centres not stated),x,0,-1,x,-2,1
O=C(COC(=O)/C=C/c1ccc(Cl)cc1)NCCC1=CCCCC1,-5,0,x,x,32*,x
O=C(NCc1ccccc1)C(c1ccncc1)n1c(=O)c(-c2ccccc2)nc2ccccc21 (configuration not stated),x,1,40*,0,-1,0
COc1cc(NC(=O)COn2nnc3ccc(S(C)(=O)=O)cc32)cc(OC)c1,3,0,0,43*,3,-5
CCCC(=O)NC(=S)Nc1cccc(-c2nc3ncccc3o2)c1,-1,0,-2,43*,-3,-2
CCOc1ccc(/C=N/NC(=O)c2ccccc2O)cc1CN1CC2CC(C1)c1cccc(=O)n1C2 (configuration not stated),x,x,58*,0,x,x
O=C(/C=C/c1ccccc1)Oc1cccc2cccnc12,47*,0,0,0,4,-3
Cc1noc(C)c1NC(=O)Nc1cccc2c1O[C@@H](CN(C)S(=O)(=O)c1ccc(F)cc1)[C@@H](C)CN([C@@H](C)CO)C2=O,-3,0,89*,0,x,5
SMILES,ARNT TACC3 PPI,Xi reactivation,DENV2 CPE,FGF22 binding,FN deposit inh,SIRT5 inh
COc1ccc(C(=O)Nc2ccc3c(c2)OC[C@@H](C)NC[C@@H](C)[C@H](OC)CN(C)C3=O)cc1,0,0,7,0,4,-3
Cc1noc(C)c1NC(=O)N(C)C[C@H]1OCCCC[C@H](C)Oc2ccc(NC(=O)NC3CCCCC3)cc2C(=O)N([C@@H](C)CO)C[C@@H]1C,-3,0,28*,1.4*,5,-5
C[C@@H](NC(=O)C[C@H]1C=C[C@@H](NC(=O)CN2CCOCC2)[C@H](CO)O1)c1ccccc1,14,0,1,0,5,-3
O=C1C2C(C(=O)N1/N=C/c1ccc([N+](=O)[O-])o1)C1C=CC2C12CC2 (configuration not stated),5,1,x,x,5,x
COc1cc2c(cc1NC(=O)C(C)OC(=O)C1CC(=O)N(Cc3ccco3)C1)oc1ccccc12 (configuration not stated),0,x,x,x,x,x
COc1cc(-c2c(-c3cc(OC)c(OC)c(OC)c3)noc2C)ccc1F,x,0,-1,0,0,-5
CN(C)C1CCN(Cc2cc(COCc3ccccc3)c3cccnc3c2O)C1 (configuration not stated),75*,x,x,x,x,x
COc1ccc(S(=O)(=O)N(CC(=O)N2CCCC2)Cc2ccccc2)cc1,2,x,x,x,x,x
C[C@H](CO)N1C[C@H](C)[C@H](CN(C)C(=O)Nc2cccc3ccccc23)Oc2ccc(NC(=O)CCN3CCOCC3)cc2CC1=O,-4,-1,-10,0,-13,3
COc1cc(OC)c(NC2c3ccccc3C(=O)N2c2cc(C)ccn2)cc1Cl (configuration not stated),-2,0,x,3.4*,0,-2
CC(=O)Nc1cccc2c1O[C@@H](CN(C)C(C)=O)[C@H](C)CN(C)C2=O,x,0,x,x,-9,x
Cc1cc(CSc2nc(C)cc(=O)[nH]2)c2ncccc2c1,2,0,-1,43*,2,-1
O=C(Cc1cccnc1)N1[C@H](CO)[C@H](c2ccccc2)[C@H]1CNCC1CCC1,-7,0,7,0,3,2
CC(=O)Nc1cccn(Cc2c(Cl)cccc2Cl)c1=O,-7,0,16,43*,-8,0
